In brackets after ≈: the same amount, converted by molar mass. Activity calls are given as the source filed them. The calls are words filed in the database; no cut-off is given here.
How the values were obtained:
Format in all cases: functional
Bacillus cereus [1] = test: Bactericidal activity against Bacillus cereus ATCC 14579 after 18 to 24 hrs; settings: read-out: MBC99.9
Outline: (§1)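 After the liquid dilution MIC tubes, 0.1 mL from each tube spread on agar plates. Colonies counted after 18–24 h incubation at 35 °C. MBC taken as the lowest drug concentration killing 99.9% of the inoculum.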

Staphylococcus aureus [2] = test: Antibacterial activity against Staphylococcus aureus ATCC 6538 assessed as growth inhibition at 1000 ug/mL after 24 hrs by disk diffusion assay; settings: ATCC 6538, 24 h, read-out: DIZ
Outline: (§2)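 Disk diffusion on nutrient agar, inoculum spread evenly. Disks of 6 mm Whatman No. 1 paper, dry-heat sterilized at 121 °C for 1 h, soaked in test compound at 1000 (micro)g/mL. Norfloxacin and chlorothalonil disks as positive controls, DMSO disks as negative control. Plates incubated 24 h at 37 °C. Inhibition zone diameter measured in mm.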

Pseudomonas aeruginosa [3] = test: Antibacterial activity against Pseudomonas aeruginosa ATCC 15442 assessed as growth inhibition after 24 hrs by liquid dilution method
Outline: (§3)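 Liquid (tube) dilution. Compounds and positive controls in DMSO at 11 concentrations from 0.98 upward. Each tube held 1 mL compound solution plus bacterial or fungal inoculum and sterile water. Incubated 24 h, then checked for turbidity; MIC is the lowest concentration without growth. Chlorothalonil, norfloxacin and fluconazole as standards.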

Staphylococcus aureus [4] = test: Bactericidal activity against Staphylococcus aureus ATCC 6538 after 18 to 24 hrs; settings: read-out: MBC99.9; outline: as §1
Staphylococcus aureus [5] = test: Antibacterial activity against Staphylococcus aureus ATCC 6538 assessed as growth inhibition after 24 hrs by liquid dilution method; settings: ATCC 6538, 24 h; outline: as §3
Escherichia coli [6] = test: Antibacterial activity against Escherichia coli ATCC 8099 assessed as growth inhibition after 24 hrs by liquid dilution method; settings: ATCC 8099, 24 h; outline: as §3
Bacillus cereus [7] = test: Antibacterial activity against Bacillus cereus ATCC 14579 assessed as growth inhibition after 24 hrs by liquid dilution method; settings: ATCC 14579, 24 h; outline: as §3
Bacillus cereus [8] = test: Antibacterial activity against Bacillus cereus ATCC 14579 assessed as growth inhibition at 1000 ug/mL after 24 hrs by disk diffusion assay; settings: ATCC 14579, 24 h, read-out: DIZ; outline: as §2
Candida albicans [9] = test: Antifungal activity against Candida albicans ATCC 10231 assessed as growth inhibition at 1000 ug/mL after 24 hrs by disk diffusion assay; settings: for zone of inhibition at 1000 µg/mL: ATCC 10231, 24 h, read-out: DIZ; outline: as §2
Pseudomonas aeruginosa [10] = test: Antibacterial activity against Pseudomonas aeruginosa ATCC 15442 assessed as growth inhibition at 1000 ug/mL after 24 hrs by disk diffusion assay; settings: ATCC 15442, 24 h, read-out: DIZ; outline: as §2
Escherichia coli [11] = test: Antibacterial activity against Escherichia coli ATCC 8099 assessed as growth inhibition at 1000 ug/mL after 24 hrs by disk diffusion assay; settings: ATCC 8099, 24 h, read-out: DIZ; outline: as §2
Candida albicans [12] = test: Antifungal activity against Candida albicans ATCC 10231 assessed as growth inhibition after 24 hrs by liquid dilution method; settings: ATCC 10231, 24 h; outline: as §3
Candida albicans [13] = test: Fungicidal activity against Candida albicans ATCC 10231 after 18 to 24 hrs; settings: read-out: MFC99.9; outline: as §1

## CCn1cc(C(=O)O)c(=O)c2cc(F)c(N3CCNCC3)cc21 [NORFLOXACIN]
Bacillus cereus [1]
  MBC: 6.5 µg/mL (≈ 20.4 µM)
Staphylococcus aureus [2]
  zone of inhibition at 1000 µg/mL: 17 mm
Pseudomonas aeruginosa [3]; ATCC 15442, 24 h
  MIC: 0.7 µg/mL (≈ 2.19 µM)
Staphylococcus aureus [4]
  MBC: 5.2 µg/mL (≈ 16.3 µM)
Staphylococcus aureus [5]
  MIC: 1.2 µg/mL (≈ 3.76 µM)
Escherichia coli [6]
  MIC: 0.5 µg/mL (≈ 1.57 µM)
Bacillus cereus [7]
  MIC: 0.6 µg/mL (≈ 1.88 µM)
Bacillus cereus [8]
  zone of inhibition at 1000 µg/mL: 18.6 mm
Candida albicans [9]
  zone of inhibition at 1000 µg/mL: 21.8 mm
Pseudomonas aeruginosa [10]
  zone of inhibition at 1000 µg/mL: 16.8 mm
Escherichia coli [11]
  zone of inhibition at 1000 µg/mL: 20 mm

## N#Cc1c(Cl)c(Cl)c(Nc2ccc(N3CCCCC3)c3c(=O)[nH]cnc23)c(C#N)c1Cl
Bacillus cereus [1]
  MBC: 6.5 µg/mL (≈ 13.7 µM)
Staphylococcus aureus [2]
  zone of inhibition at 1000 µg/mL: 9.7 mm
Candida albicans [12]
  MIC: 2.6 µg/mL (≈ 5.49 µM)
Pseudomonas aeruginosa [3]; ATCC 15442, 24 h
  MIC: 1.3 µg/mL (≈ 2.74 µM)
Staphylococcus aureus [4]
  MBC: 4.6 µg/mL (≈ 9.71 µM)
Staphylococcus aureus [5]
  MIC: 0.7 µg/mL (≈ 1.48 µM)
Candida albicans [13]
  MFC: 41.7 µg/mL (≈ 88 µM)
Escherichia coli [6]
  MIC: 1 µg/mL (≈ 2.11 µM)
Bacillus cereus [7]
  MIC: 0.5 µg/mL (≈ 1.06 µM)
Bacillus cereus [8]
  zone of inhibition at 1000 µg/mL: 15 mm
Candida albicans [9]
  diameter of the inhibition zone (DIZ): inactive
Pseudomonas aeruginosa [10]
  zone of inhibition at 1000 µg/mL: 8.7 mm
Escherichia coli [11]
  zone of inhibition at 1000 µg/mL: 9 mm

## N#Cc1c(Cl)c(Cl)c(Nc2ccc(Nc3cccc(Cl)c3)c3c(=O)[nH]cnc23)c(C#N)c1Cl
Bacillus cereus [1]
  MBC: 41.7 µg/mL (≈ 80.8 µM)
Staphylococcus aureus [2]
  zone of inhibition at 1000 µg/mL: 8.5 mm
Candida albicans [12]
  MIC: 1.7 µg/mL (≈ 3.29 µM)
Pseudomonas aeruginosa [3]; ATCC 15442, 24 h
  MIC: 20.8 µg/mL (≈ 40.3 µM)
Staphylococcus aureus [4]
  MBC: 31.3 µg/mL (≈ 60.6 µM)
Staphylococcus aureus [5]
  MIC: 0.7 µg/mL (≈ 1.36 µM)
Candida albicans [13]
  MFC: 31.3 µg/mL (≈ 60.6 µM)
Escherichia coli [6]
  MIC: 7.8 µg/mL (≈ 15.1 µM)
Bacillus cereus [7]
  MIC: 0.5 µg/mL (≈ 0.969 µM)
Bacillus cereus [8]
  zone of inhibition at 1000 µg/mL: 9 mm
Candida albicans [9]
  zone of inhibition at 1000 µg/mL: 9 mm
Pseudomonas aeruginosa [10]
  zone of inhibition at 1000 µg/mL: 8.7 mm
Escherichia coli [11]
  zone of inhibition at 1000 µg/mL: 9 mm

## Cc1cc(C)cc(Nc2ccc(Nc3c(Cl)c(Cl)c(C#N)c(Cl)c3C#N)c3nc[nH]c(=O)c23)c1
Bacillus cereus [1]
  MBC: 31.3 µg/mL (≈ 61.4 µM)
Staphylococcus aureus [2]
  zone of inhibition at 1000 µg/mL: 10 mm
Candida albicans [12]
  MIC: 5.2 µg/mL (≈ 10.2 µM)
Pseudomonas aeruginosa [3]; ATCC 15442, 24 h
  MIC: 20.8 µg/mL (≈ 40.8 µM)
Staphylococcus aureus [4]
  MBC: 31.3 µg/mL (≈ 61.4 µM)
Staphylococcus aureus [5]
  MIC: 0.8 µg/mL (≈ 1.57 µM)
Candida albicans [13]
  MFC: 52.1 µg/mL (≈ 102 µM)
Escherichia coli [6]
  MIC: 7.8 µg/mL (≈ 15.3 µM)
Bacillus cereus [7]
  MIC: 0.7 µg/mL (≈ 1.37 µM)
Bacillus cereus [8]
  zone of inhibition at 1000 µg/mL: 10.3 mm
Candida albicans [9]
  zone of inhibition at 1000 µg/mL: 7 mm
Pseudomonas aeruginosa [10]
  zone of inhibition at 1000 µg/mL: 10 mm
Escherichia coli [11]
  zone of inhibition at 1000 µg/mL: 11.5 mm

## N#Cc1c(Cl)c(Cl)c(Nc2ccc(Nc3ccc(F)cc3)c3c(=O)[nH]cnc23)c(C#N)c1Cl
Bacillus cereus [1]
  MBC: 6.5 µg/mL (≈ 13 µM)
Staphylococcus aureus [2]
  zone of inhibition at 1000 µg/mL: 11.5 mm
Candida albicans [12]
  MIC: 1.7 µg/mL (≈ 3.4 µM)
Pseudomonas aeruginosa [3]; ATCC 15442, 24 h
  MIC: 1.7 µg/mL (≈ 3.4 µM)
Staphylococcus aureus [4]
  MBC: 6.5 µg/mL (≈ 13 µM)
Staphylococcus aureus [5]
  MIC: 0.8 µg/mL (≈ 1.6 µM)
Candida albicans [13]
  MFC: 52.1 µg/mL (≈ 104 µM)
Escherichia coli [6]
  MIC: 6.5 µg/mL (≈ 13 µM)
Bacillus cereus [7]
  MIC: 0.7 µg/mL (≈ 1.4 µM)
Bacillus cereus [8]
  zone of inhibition at 1000 µg/mL: 18 mm
Candida albicans [9]
  zone of inhibition at 1000 µg/mL: 10.5 mm
Pseudomonas aeruginosa [10]
  zone of inhibition at 1000 µg/mL: 11 mm
Escherichia coli [11]
  zone of inhibition at 1000 µg/mL: 9 mm

## N#Cc1c(Cl)c(Cl)c(Cl)c(C#N)c1Cl [CHLOROTHALONIL]
Bacillus cereus [1]
  MBC: 1.7 µg/mL (≈ 6.39 µM)
Staphylococcus aureus [2]
  zone of inhibition at 1000 µg/mL: 14 mm
Candida albicans [12]
  MIC: 0.7 µg/mL (≈ 2.63 µM)
Pseudomonas aeruginosa [3]; ATCC 15442, 24 h
  MIC: 1.7 µg/mL (≈ 6.39 µM)
Staphylococcus aureus [4]
  MBC: 2 µg/mL (≈ 7.52 µM)
Staphylococcus aureus [5]
  MIC: 1.3 µg/mL (≈ 4.89 µM)
Candida albicans [13]
  MFC: 7.8 µg/mL (≈ 29.3 µM)
Escherichia coli [6]
  MIC: 0.5 µg/mL (≈ 1.88 µM)
Bacillus cereus [7]
  MIC: 0.7 µg/mL (≈ 2.63 µM)
Bacillus cereus [8]
  zone of inhibition at 1000 µg/mL: 15.5 mm
Candida albicans [9]
  zone of inhibition at 1000 µg/mL: 17 mm
Pseudomonas aeruginosa [10]
  zone of inhibition at 1000 µg/mL: 15.8 mm
Escherichia coli [11]
  zone of inhibition at 1000 µg/mL: 18.5 mm

## Cc1cccc(Nc2ccc(Nc3c(Cl)c(Cl)c(C#N)c(Cl)c3C#N)c3nc[nH]c(=O)c23)c1
Staphylococcus aureus [2]
  zone of inhibition at 1000 µg/mL: 9.7 mm
Pseudomonas aeruginosa [3]
  MIC: inactive
Staphylococcus aureus [5]
  MIC: 5.2 µg/mL (≈ 10.5 µM)
Escherichia coli [6]
  MIC: 104 µg/mL (≈ 210 µM)
Bacillus cereus [7]
  MIC: 1 µg/mL (≈ 2.02 µM)
Bacillus cereus [8]
  zone of inhibition at 1000 µg/mL: 11 mm
Candida albicans [9]
  zone of inhibition at 1000 µg/mL: 10 mm
Pseudomonas aeruginosa [10]
  zone of inhibition at 1000 µg/mL: 10 mm
Escherichia coli [11]
  zone of inhibition at 1000 µg/mL: 10.3 mm

## OC(Cn1cncn1)(Cn1cncn1)c1ccc(F)cc1F [FLUCONAZOLE]
Candida albicans [12]
  MIC: 2 µg/mL (≈ 6.53 µM)
Candida albicans [13]
  MFC: 15.6 µg/mL (≈ 50.9 µM)

## CN(C)c1ccc(Nc2c(Cl)c(Cl)c(C#N)c(Cl)c2C#N)c2nc[nH]c(=O)c12
Bacillus cereus [1]
  MBC: 3.3 µg/mL (≈ 7.61 µM)
Staphylococcus aureus [2]
  zone of inhibition at 1000 µg/mL: 14.3 mm
Candida albicans [12]
  MIC: 0.5 µg/mL (≈ 1.15 µM)
Pseudomonas aeruginosa [3]; ATCC 15442, 24 h
  MIC: 2 µg/mL (≈ 4.61 µM)
Staphylococcus aureus [4]
  MBC: 2.6 µg/mL (≈ 6 µM)
Staphylococcus aureus [5]
  MIC: 3.3 µg/mL (≈ 7.61 µM)
Candida albicans [13]
  MFC: 7.8 µg/mL (≈ 18 µM)
Escherichia coli [6]
  MIC: 1.3 µg/mL (≈ 3 µM)
Bacillus cereus [7]
  MIC: 0.8 µg/mL (≈ 1.84 µM)
Bacillus cereus [8]
  zone of inhibition at 1000 µg/mL: 18 mm
Candida albicans [9]
  zone of inhibition at 1000 µg/mL: 15.5 mm
Pseudomonas aeruginosa [10]
  zone of inhibition at 1000 µg/mL: 15 mm
Escherichia coli [11]
  zone of inhibition at 1000 µg/mL: 19 mm

Reference: ChEMBL document CHEMBL2434951, “Synthesis and antimicrobial activity of polyhalobenzonitrile quinazolin-4(3H)-one derivatives” (2013)
